Measured values from the EternaBench riboswitch data.

Tested on: MS2 coat protein
Assay: apparent Kd, MS2 coat protein; higher = weaker binding; RNA-MaP array; FMN 200 µM where present
Outline: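 In 100 mM Tris-HCl pH 7.5, 80 mM KCl, 4 mM MgCl2, BSA, DTT, yeast tRNA and Tween-20, SNAP-549-labelled MS2 coat protein was titrated from 0.7 or 1.5 nM, doubling to 3 µM, over designs transcribed by stalled E. coli RNA polymerase on Illumina sequencing-chip clusters. This was done first without ligand, then with ligand held constant. After green signal was normalised to red-channel RNA signal and control-cluster median Fmax, the apparent Kd was taken as the median of filtered per-cluster binding-curve fits.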

[1] = designed as: OFF switch for flavin mononucleotide, no ligand
[2] = ligand present: flavin mononucleotide, designed as: OFF switch for flavin mononucleotide
[3] = designed as: ON switch for flavin mononucleotide, no ligand
[4] = ligand present: flavin mononucleotide, designed as: ON switch for flavin mononucleotide

| Sequence | apparent Kd [1] | apparent Kd [2] | apparent Kd [3] | apparent Kd [4] |
| --- | --- | --- | --- | --- |
| UGUGUUAUAGGAUAUACGGGUAUGUGAAUCUCUCCAUCGGUACAUGAGGAUCACCCAUGUAGAAGGAUAAGGUA | 35.7 nM | 80.8 nM |  |  |
| UUCCUCGUUGUGAGGAUAUCGUAUUCUUUUUGUUACGAGAAGGCACAUGAGGAUCACCCAUGUUUCUUGAUGUU | 19.5 nM | 68.8 nM |  |  |
| UGAAAUCAUGUAGGAUAUGCAUGGCGAAGCUACGCAGAAGGACAUGAGGAUCACCCAUGUUCUAGCUACCGAGAACGGUGGCAA | 20.9 nM | 109 nM |  |  |
| GAGAAGAAGUUAGGAUAUUGGAUAGGGACGGACUAAGAAGGAGCACAUACAUGAGGAUCACCCAUGUUAGAAGAAGAUCCUCCA | 32.3 nM | 25.5 nM |  |  |
| CAAGACAUUCGAAACUGCCGGCCGCAGGAUAUGGGUCGUUUAUACAUGAGGAUCACCCAUGUCGCCUAGAAGGGCGGCUGGGUC |  |  | 174 nM | 17.6 nM |
| AAAAGGUUAGGAUAUGCCCGCCGGGUGGGAAGGCCGGGUGGGUAGAAGGGACAUGAGGAUCACCCAUGUAAAAA | 48.6 nM | 20 nM |  |  |
| UGGUACAUGGGAGGAUAUGGGUUGAUAACAUGAGGAUCACCCAUGUUAAAUAUGGCGAGAGCCAACUAGAAGGCCCAUGUACCU |  |  | 594 nM | 38.8 nM |
| AUUAUUAAGUUAGGAUAUAGUAAAAUGAUUUAGUUAGAAGGAGCUCACAUGAGGAUCACCCAUGUAAGAGGAUCACCCAUGUAU | 23.8 nM | 15.6 nM |  |  |
| UUAUGCUUUGAGAAGGUUCAAACUACAUAUUGCGCACAUGAGGAUCACCCAUGUUGGUGAAUAAGAAAGGAUAUUAGACUGUGC | 267 nM | 165 nM |  |  |
| ACAUUAAGUGCAGGAUAUGCCAACCUGGGUUCGGUAGAAGGGCACAUGAGGAUCACCCAUGUAGCGGUGGGUUGGGCCAAGGUU | 13.3 nM | 35.6 nM |  |  |
| AUCAGCUCGUCAGGAUAUACGUCACUACGUCAGCAGUGUGGUAAGAUCACAUGAGGAUCACCCAUGUAGAAGGGACGAGCUGAU | 21.4 nM | 201 nM |  |  |
| CAUCAUGCGUCUAAGGAUAUGUCUCACAAGACAUGAGGAUCACCCAUGUAGAAUAAAUAAAUGAUGCAGAAGGUGGAGCGCAUGC |  |  | 343 nM | 57.4 nM |
| GGUGGACAUGAGGAUCACCCAUGUGAGGAUAUCGGCCGGCUAGUGGUGGCUGGCUUCUCGAGAAGGCGCAUAGU | 61.8 nM | 99.7 nM |  |  |
| AAAAAGUAAGGAUAUCGGCGGCGGCGGAGGCGGCGGCGGCUCGAGAAGGUACAUGAGGAUCACCCAUGUAAAAA | 29.2 nM | 15.3 nM |  |  |
| UAGAGCGCUUGAGGAUAUCGCUUUGUGAUGGUACUCAUGCUUGUUACAUGAGGAUCACCCAUGUGCGAGAAGGCAGGCCGUUAG | 59.3 nM | 12.6 nM |  |  |
| CAUGCCUGCACAGGAUAUCAUACAUGAGGAUCACCCAUGUCUAACAACACAUGAGAAGGGUGCAUGCCUGGGCGAAGUUUUGUG |  |  | 24.3 nM | 6.22 nM |
| CUUUUGUGAGGAUAUCAGUAGUAAAAAAAUAAAAUUACUACUGAGAAGGCACAUGAGGAUCACCCAUGUUCCUU | 26.8 nM | 31.6 nM |  |  |
| AAACAUGUCCGAGGAUAUCUGGAAACAAUUCCAAGAGAAGGCGGACAUGAGGAUCACCCAUGUCUCUCCUCAUCAAAUCCAAGU | 11.2 nM | 67.1 nM |  |  |
| GUAAAUCAUGUAGGAUAUGCAUGGCGAAGCUACGCAGAAGGACAUGAGGAUCACCCAUGUUAUAGCUACCCAGUUCGGUGGCAA | 102 nM | 220 nM |  |  |
| AAGCUGCGCCAGAAGGGACCGACAUGAGGAUCACCCAUGUCCACAAGAGUCAGGAUAUGGCGUGGAGGCUCGUUUAUGUCCAAG |  |  | 13.1 nM | 5.44 nM |
| GGUGCACGCACAGGAUAUCCGGCGGAGCUCGUCGGAGAAGGGUGACAUGAGGAUCACCCAUGUACGUGCAACCCAGUUUGAGAG |  |  | 45.2 nM | 30.7 nM |
| GAUAGGACAGAGAAGGACGUAGCUAGAGAUACUAGCAUAAAGUCCUCAACAUGAGGAUCACCCAUGUAGGAUAUCUGUCCUAUC | 6.39 nM | 7.13 nM |  |  |
| ACAUGAGAUUUAGGAUAUAUAGUACCUACAUGUGACAUGAGGAUCACCCAUGUGGUAAGUAUGACAUAGAAGGAAAAGAUAUGU |  |  | 66 nM | 67 nM |
| GUAAAUCAUGUAGGAUAUGCAUGGCGAAGCUACGCAGAAGGACAUGAGGAUCACCCAUGUCUCUCCGUCUGCAUACAGACGGAG | 26.9 nM | 230 nM |  |  |
| AAAACGUGAGGAUAUACAUGAGGAUCACCCAUGUGAAACAGGAAAAACUGAAAGAAAAGUAGAAGGCACGAAAA | 33.4 nM | 50.1 nM |  |  |
| UGGUCAACAUCAGGAUAUUAACAUGGGCUACACUAAGAAGGGAUAAUGAAAUACGAACUAAACGCACAUGAGGAUCACCCAUGU |  |  | 34.4 nM | 25 nM |
| CUUAGUUUGUAGAAGGGUGACAUGAGGAUCACCCAUGUGCGUCUCCUGAAAGACCAGGGUACGCCACAGGAUAUACAAAGUAAG |  |  | 42.7 nM | 47.7 nM |
| GGAAGCUCAACGGAGCUAAGGUAGAAGGAUAUCCACGGCUAUAUCCACAUGAGGAUCACCCAUGUGGAGAAGGUCUAUCUUAAG | 5.83 nM | 10.4 nM |  |  |
